Screening data (PubChem)
Hits are enriched below; roughly 5.8% of the tested compounds scored in any of these assays.
GASC1 inh: KDM4C (human) demethylase inhibition. Q9H3R0. GST-KDM4C 2-372, H3K9me3 peptide, LANCE TR-FRET. inhibition, % at 12.5 µM. 96,000 compounds, 0.15% hits. AID 720574;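 active = mean replicate inhibition above about 25%, with at least 55% of replicates also reaching it, limit read from the data, passing the limit was not always enough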
Target sequence (Q9H3R0 2-372 limits assumed): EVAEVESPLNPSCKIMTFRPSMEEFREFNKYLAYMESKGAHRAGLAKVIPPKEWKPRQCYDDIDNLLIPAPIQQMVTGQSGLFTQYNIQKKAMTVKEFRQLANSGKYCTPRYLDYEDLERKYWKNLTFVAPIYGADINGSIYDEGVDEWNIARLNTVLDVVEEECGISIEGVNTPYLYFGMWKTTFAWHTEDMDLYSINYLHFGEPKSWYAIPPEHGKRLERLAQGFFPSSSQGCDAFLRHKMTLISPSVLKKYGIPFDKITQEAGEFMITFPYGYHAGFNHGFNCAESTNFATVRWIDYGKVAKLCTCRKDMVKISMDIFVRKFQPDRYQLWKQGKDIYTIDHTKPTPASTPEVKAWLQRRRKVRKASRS
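System: N-terminal GST-fused human GASC-1 (KDM4C) fragment, residues 2-372 / Amount: 10 nM GST-KDM4C in enzyme reaction / Also added: H3K9me3 peptide with Fe(II)/2OG / Times: 30 min demethylation and 1 h detection at room temperature / Signal: LANCE TR-FRET / Read-out basis: Fall in 671/618 emission ratio as inhibition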
IDH1 mut inh: inhibitors of human IDH1 R132H. IDH1 R132H reductase, diaphorase/resazurin fluorescence, 60 min. inhibition, % at 10 µM. 70,000 compounds, 0.18% hits. AID 624101; in the data active = inhibition above about 34%;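 also: 0% = DMSO and 100% = no enzyme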
T cruzi growth-1: blocks T. cruzi growth in NIH3T3 culture | T. cruzi beta-gal in NIH3T3, GalScreen luminescence, 90 h | inhibition, % at 8.34 µM | 77,000 compounds, 5.9% hits | AID 624255;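 active = mean inhibition above about 93%, with at least 55% of replicates each passing it, limit read from the data, passing the limit was not always enough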
Pf Dd2 inh: inhibitors of Plasmodium falciparum Dd2 growth. 94,000 compounds, 2.3% hits. activity change, % at 10 µM. P. falciparum Dd2 growth, SYBR Green, 72 h; active compounds read low. AID 1159554; in the data active = activity change below about -80%
T cruzi growth-2: blocks T. cruzi growth in NIH3T3 host cells. AID 651739. inhibition, % at 8.35 µM. 5,600 compounds, 72% hits. shares compounds with T cruzi growth-1. T. cruzi beta-gal in NIH3T3, GalScreen luminescence, 90 h;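 active = mean replicate inhibition above about 95% and at least 55% of replicates individually reaching it, limit read from the data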
T cruzi growth-3: Trypanosoma cruzi proliferation inhibition; shares compounds with T cruzi growth-1; T. cruzi beta-gal in NIH3T3, GalScreen luminescence, 90 h; inhibition, % at 2.09 µM; 5,600 compounds, 21% hits;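 active = mean inhibition above about 95%, with at least 55% of replicates also reaching it, limit read from the data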;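 also: plate controls were neutral control median for no effect and positive control median for full effect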
3T3 cytotox: kills mouse NIH/3T3 fibroblasts. NIH/3T3 viability, CellTiter-Glo ATP luminescence, 90 h. shares compounds with T cruzi growth-1. cytotoxicity (signal decrease), % at 8.35 µM. 5,600 compounds, 14% hits. AID 651742;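 active = mean signal decrease across replicates above about 35% based on untreated-well scatter, with enough replicates individually passing, limit read from the data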;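 also: 0% = median of neutral control wells and 100% = median of positive control wells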
NIH3T3 tox 2: kills mouse NIH/3T3 fibroblasts | 5,600 compounds, 56% hits | NIH/3T3 viability, CellTiter-Glo ATP luminescence, 90 h | AID 651744 | inhibition, % at 24.9 µM | shares compounds with T cruzi growth-1;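 active = mean loss of cell viability signal at or above a set limit, and enough replicates individually reaching it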;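 also: 0% = median of neutral control wells and 100% = median of positive control wells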
Active calls of the source: *.

How did C/C=C/c1ccc([C@@H]2[C@@H](CO)N3CCCCN(C(=O)Cc4ccncc4)C[C@@H]23)cc1 do in these assays?
GASC1 inh: -1; T cruzi growth-1: 65; Pf Dd2 inh: -18

What do the screens show for `O=C(Cc1ccccn1)N1CCCCN2[C@H](C1)[C@H](c1ccc(-c3ccccc3)cc1)[C@@H]2CO`?
GASC1 inh: 1; T cruzi growth-1: 64; Pf Dd2 inh: -39

Results for OC[C@H]1Nc2ccc(C#Cc3cccnc3)cc2[C@H]2NCC[C@H]21 ?
GASC1 inh: 2; Pf Dd2 inh: -88*

Results for COc1ccc(-c2ccc([C@H]3[C@H]4CN(C(=O)Cc5ccncc5)CCCCN4[C@H]3CO)cc2)cc1 ?
GASC1 inh: -1; T cruzi growth-1: 70; Pf Dd2 inh: -4

What do the screens show for `O=C(Cc1ccccc1)N1CCCCN2[C@H](CO)[C@H](c3ccc(C#CC4(O)CCCC4)cc3)[C@@H]2C1`?
GASC1 inh: -1; T cruzi growth-1: 103*; Pf Dd2 inh: 2; T cruzi growth-2: 76; T cruzi growth-3: 39; 3T3 cytotox: 11; NIH3T3 tox 2: 15

Results for COc1ccc(-c2ccc([C@H]3[C@@H](CO)N4CCCCN(C(=O)Cc5ccccc5)C[C@@H]34)cc2)cc1 ?
GASC1 inh: 0; T cruzi growth-1: 102*; Pf Dd2 inh: -51; T cruzi growth-2: 107*; T cruzi growth-3: 106*; 3T3 cytotox: 19; NIH3T3 tox 2: inconclusive

Results for O=C(Cc1ccccn1)N1CCCCN2[C@@H](CO)[C@H](c3ccc(-c4ccccc4)cc3)[C@@H]2C1 ?
GASC1 inh: -1; T cruzi growth-1: 105*; Pf Dd2 inh: -13; T cruzi growth-2: inconclusive; T cruzi growth-3: 75; 3T3 cytotox: 17; NIH3T3 tox 2: 23

Results for O=C(Cc1ccncc1)N1CCCCN2[C@H](CO)[C@@H](c3ccc(-c4ccncc4)cc3)[C@H]2C1 ?
GASC1 inh: 0; T cruzi growth-1: 116*; Pf Dd2 inh: 17; T cruzi growth-2: -13; T cruzi growth-3: -11; 3T3 cytotox: 7; NIH3T3 tox 2: 5

What do the screens show for `O=C(Cc1cccnc1)N1CCCCN2[C@H](C1)[C@@H](c1ccc(C#CC3CCCC3)cc1)[C@@H]2CO`?
GASC1 inh: 0; T cruzi growth-1: 102*; Pf Dd2 inh: -28; T cruzi growth-2: 107*; T cruzi growth-3: 32; 3T3 cytotox: 25; NIH3T3 tox 2: 104*

How did N#Cc1cccc(-c2ccc([C@@H]3[C@H](CO)N4CCCCN(C(=O)Cc5ccccc5)C[C@@H]34)cc2)c1 do in these assays?
GASC1 inh: -1; T cruzi growth-1: 100*; Pf Dd2 inh: -24; T cruzi growth-2: 104*; T cruzi growth-3: 40; 3T3 cytotox: -1; NIH3T3 tox 2: 57*

Results for Cc1ccccc1-c1ccc([C@@H]2[C@H]3CN(C(=O)Cc4ccccn4)CCCCN3[C@H]2CO)cc1 ?
GASC1 inh: -1; T cruzi growth-1: 99*; Pf Dd2 inh: -2; T cruzi growth-2: 68; T cruzi growth-3: 27; 3T3 cytotox: -6; NIH3T3 tox 2: 9

Results for O=C(Cc1ccncc1)N1CCCCN2[C@@H](CO)[C@@H](c3ccc(-c4ccncc4)cc3)[C@@H]2C1 ?
GASC1 inh: 0; T cruzi growth-1: 85; Pf Dd2 inh: 5

What do the screens show for `COC(=O)[C@@H]1[C@@H](CO)[C@@H]2Cn3c(cccc3=O)[C@H]1N2CCc1ccccc1`?
GASC1 inh: -2; T cruzi growth-1: -30

Results for CCCCc1ccc(C(=O)O)nc1 ?
IDH1 mut inh: 3

How did COc1ccc(C#Cc2ccc([C@H]3[C@H](CO)N4CCCCN(C(=O)Cc5ccncc5)C[C@@H]34)cc2)cc1 do in these assays?
GASC1 inh: -2; T cruzi growth-1: 106*; Pf Dd2 inh: -62; T cruzi growth-2: 108*; T cruzi growth-3: 81; 3T3 cytotox: 20; NIH3T3 tox 2: 105*

Results for O=C(Cc1ccccn1)N1CCCCN2[C@H](CO)[C@@H](c3ccc(Br)cc3)[C@H]2C1 ?
GASC1 inh: 1; T cruzi growth-1: 105*; Pf Dd2 inh: 19; T cruzi growth-2: -3; T cruzi growth-3: -14; 3T3 cytotox: 4; NIH3T3 tox 2: -1

Results for CN(C)CC#Cc1ccc([C@@H]2[C@H](CO)N3CCCCN(C(=O)Cc4ccccn4)C[C@@H]23)cc1 ?
GASC1 inh: 5; T cruzi growth-1: 114*; Pf Dd2 inh: 4; T cruzi growth-2: 15; T cruzi growth-3: 24; 3T3 cytotox: -1; NIH3T3 tox 2: 6

How did COC(=O)[C@@H]1[C@@H](CO)[C@@H]2Cn3c(ccc(C4=CCCCC4)c3=O)[C@H]1N2Cc1ccccn1 do in these assays?
GASC1 inh: 0; T cruzi growth-1: 95; Pf Dd2 inh: 10

Results for O=C(Cc1cccnc1)N1CCCCN2[C@H](CO)[C@H](c3ccc(C#CC4CC4)cc3)[C@H]2C1 ?
T cruzi growth-1: -208; Pf Dd2 inh: -31

How did C[C@H]1CN([C@@H](C)CO)C(=O)CCCn2cc(nn2)CO[C@H]1CN(C)C(=O)Oc1cccc2ccccc12 do in these assays?
GASC1 inh: 0; IDH1 mut inh: 0; T cruzi growth-1: 117*; Pf Dd2 inh: -15; T cruzi growth-2: 52; T cruzi growth-3: 13; 3T3 cytotox: 11; NIH3T3 tox 2: 24

How did O=C(Cc1ccccn1)N1CCCCN2[C@@H](CO)[C@H](c3ccc(C#Cc4ccccc4)cc3)[C@@H]2C1 do in these assays?
GASC1 inh: -2; T cruzi growth-1: 114*; Pf Dd2 inh: -20; T cruzi growth-2: 109*; T cruzi growth-3: 53; 3T3 cytotox: 39*; NIH3T3 tox 2: 105*

What do the screens show for `COC(=O)[C@@H]1[C@@H](CO)[C@@H]2Cn3c(cccc3=O)[C@H]1N2C(=O)C1CC1`?
GASC1 inh: 1; T cruzi growth-1: 4

What do the screens show for `O=C(Cc1ccccc1)N1CCCCN2[C@H](CO)[C@H](c3ccc(-c4ccccc4)cc3)[C@@H]2C1`?
GASC1 inh: -2; T cruzi growth-1: 5; Pf Dd2 inh: 23

What do the screens show for `O=C(O)[C@@H]1[C@@H](CO)[C@@H]2Cn3c(ccc(-c4ccncc4)c3=O)[C@H]1N2C(=O)C1CC1`?
GASC1 inh: -2; T cruzi growth-1: -4

Results for N#Cc1ccc(-c2ccc([C@@H]3[C@H](CO)N4CCCCN(C(=O)Cc5ccccc5)C[C@@H]34)cc2)cc1 ?
GASC1 inh: 0; T cruzi growth-1: 92; Pf Dd2 inh: -26

What do the screens show for `O=C(Cc1ccccc1)N1CCCCN2[C@@H](CO)[C@@H](c3ccc(C#CC4(O)CCCC4)cc3)[C@@H]2C1`?
GASC1 inh: 0; T cruzi growth-1: 94; Pf Dd2 inh: -28
